# Article PMC11649739 (Clinical Pharmacokinetics, 2024)
# Where two headings read alike, the source gives them in different places.
# Assay type: in vivo, human
# Conditions: for CL/F, Maximum / CL/F, Mean / CL/F, Median / CL/F, Minimum / Vc/F, Maximum / Vc/F, Mean / Vc/F, Median / Vc/F, Minimum: Bayesian-estimated; for AUC / concentration at 24 h: human, plasma, oral; for concentration at 24 h: 24 h postdose on day 1
# Summary of the method: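 Ensitrelvir was dosed once daily, 375 mg on day 1 then 125 mg on days 2–5, or 750/250 mg. A population PK model was fitted to 8034 plasma concentrations from 2060 healthy and SARS-CoV-2-infected participants: two-compartment, first-order absorption, with covariates tested on CL/F. Empirical Bayesian estimates from the final model were used to calculate individual exposures for SCORPIO-SR phase III participants.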
# [1] = 125 mg group: 375 mg on day 1 and 125 mg on days 2–5
# [2] = 125 mg group: 375 mg on day 1 and 125 mg on days 2–5, day 1
# [3] = 125 mg group: 375 mg on day 1 and 125 mg on days 2–5, day 5
# [4] = 250 mg group: 750 mg on day 1 and 250 mg on days 2–5
# [5] = 250 mg group: 750 mg on day 1 and 250 mg on days 2–5, day 1
# [6] = 250 mg group: 750 mg on day 1 and 250 mg on days 2–5, day 5
smiles,measurement,setting,value
Cn1cnc(Cn2c(=O)[nH]/c(=N\c3cc4cn(C)nc4cc3Cl)n(Cc3cc(F)c(F)cc3F)c2=O)n1 [ensitrelvir],"Entire AUC, Maximum",[1],4429 µg·h/mL
same,"Entire AUC, Minimum",[1],1404 µg·h/mL
same,"Entire Cmax, Maximum",[1],46800 ng/mL
same,"Entire Cmax, Minimum",[1],14300 ng/mL
same,"CL/F, Maximum",[1],0.400 L/h
same,"CL/F, Mean",[1],0.216 L/h
same,"CL/F, Median",[1],0.212 L/h
same,"CL/F, Minimum",[1],0.116 L/h
same,"Vc/F, Maximum",[1],34.4 L
same,"Vc/F, Mean",[1],15.1 L
same,"Vc/F, Median",[1],14.7 L
same,"Vc/F, Minimum",[1],7.66 L
same,"AUC_d1, Maximum",[2],784.7 µg·h/mL
same,"AUC_d1, Minimum",[2],127.0 µg·h/mL
same,"Cmax_d1, Maximum",[2],41000 ng/mL
same,"Cmax_d1, Mean",[2],23400 ng/mL
same,"Cmax_d1, Median",[2],22900 ng/mL
same,"Cmax_d1, Minimum",[2],10300 ng/mL
same,"AUC_d5, Maximum",[3],1156 µg·h/mL
same,"AUC_d5, Minimum",[3],224.5 µg·h/mL
same,"Cmax_d5, Maximum",[3],46800 ng/mL
same,"Cmax_d5, Mean",[3],26600 ng/mL
same,"Cmax_d5, Median",[3],26200 ng/mL
same,"Cmax_d5, Minimum",[3],14300 ng/mL
same,"Entire AUC, Maximum",[4],9652 µg·h/mL
same,"Entire AUC, Minimum",[4],3090 µg·h/mL
same,"Entire Cmax, Maximum",[4],104000 ng/mL
same,"Entire Cmax, Minimum",[4],31900 ng/mL
same,"CL/F, Maximum",[4],0.353 L/h
same,"CL/F, Mean",[4],0.201 L/h
same,"CL/F, Median",[4],0.198 L/h
same,"CL/F, Minimum",[4],0.0963 L/h
same,"Vc/F, Maximum",[4],28.1 L
same,"Vc/F, Mean",[4],14.5 L
same,"Vc/F, Median",[4],14.1 L
same,"Vc/F, Minimum",[4],7.31 L
same,"AUC_d1, Maximum",[5],1617 µg·h/mL
same,"AUC_d1, Minimum",[5],375.0 µg·h/mL
same,"Cmax_d1, Maximum",[5],86900 ng/mL
same,"Cmax_d1, Mean",[5],48900 ng/mL
same,"Cmax_d1, Median",[5],47700 ng/mL
same,"Cmax_d1, Minimum",[5],24900 ng/mL
same,"AUC_d5, Maximum",[6],2502 µg·h/mL
same,"AUC_d5, Minimum",[6],615.4 µg·h/mL
same,"Cmax_d5, Maximum",[6],104000 ng/mL
same,"Cmax_d5, Mean",[6],56400 ng/mL
same,"Cmax_d5, Median",[6],55100 ng/mL
same,"Cmax_d5, Minimum",[6],31900 ng/mL
same,AUC,"AUC_d1, Mean, 125 mg group: 375 mg on day 1 and 125 mg on days 2–5, day 1",438 µg·h/mL
same,AUC,"AUC_d1, Mean, 250 mg group: 750 mg on day 1 and 250 mg on days 2–5, day 1",910 µg·h/mL
same,AUC,"AUC_d1, Median, 125 mg group: 375 mg on day 1 and 125 mg on days 2–5, day 1",432 µg·h/mL
same,AUC,"AUC_d1, Median, 250 mg group: 750 mg on day 1 and 250 mg on days 2–5, day 1",887 µg·h/mL
same,AUC,"AUC_d5, Mean, 125 mg group: 375 mg on day 1 and 125 mg on days 2–5, day 5",578 µg·h/mL
same,AUC,"AUC_d5, Mean, 250 mg group: 750 mg on day 1 and 250 mg on days 2–5, day 5",1230 µg·h/mL
same,AUC,"AUC_d5, Median, 125 mg group: 375 mg on day 1 and 125 mg on days 2–5, day 5",568 µg·h/mL
same,AUC,"AUC_d5, Median, 250 mg group: 750 mg on day 1 and 250 mg on days 2–5, day 5",1200 µg·h/mL
same,concentration at 24 h,"C24_d1, Maximum, 125 mg group: 375 mg on day 1 and 125 mg on days 2–5",27600 ng/mL
same,concentration at 24 h,"C24_d1, Maximum, 250 mg group: 750 mg on day 1 and 250 mg on days 2–5",61000 ng/mL
same,concentration at 24 h,"C24_d1, Mean, 125 mg group: 375 mg on day 1 and 125 mg on days 2–5",16600 ng/mL
same,concentration at 24 h,"C24_d1, Mean, 250 mg group: 750 mg on day 1 and 250 mg on days 2–5",34800 ng/mL
same,concentration at 24 h,"C24_d1, Median, 125 mg group: 375 mg on day 1 and 125 mg on days 2–5",16500 ng/mL
